Results on two compounds are retold here after ChEMBL document CHEMBL4819003, “Optimization of novel oxidative DIMs as Nur77 modulators of the Nur77-Bcl-2 apoptotic pathway” (Eur J Med Chem, 2021).

The nature of data set [1]: Half life in female Sprague-Dawley rat at 5 mg/kg, po measured for 36 hrs by LC-MS/MS analysis. It is filed as ADME, organism-based. The settings on record: in vivo.
The nature of data set [2]: MRT(0 to t) in male Sprague-Dawley rat at 0.5 mg/kg, iv measured for 36 hrs by LC-MS/MS analysis. It is filed as ADME, organism-based. As to conditions: in vivo.
Data set [3] is described as follows: Volume of distribution at steady state in male Sprague-Dawley rat at 0.5 mg/kg, iv measured for 36 hrs by LC-MS/MS analysis. The settings on record: in vivo, read-out: Vdss. It is filed as ADME, organism-based. The gist of the method: (§1)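 Sprague-Dawley rats (200–220 g), three males and three females per route group. Dosed 5 mg/kg orally or 0.5 mg/kg IV as a solution in DMSO/T-80/H2O (1:5:94 by volume). Heparinized blood was drawn from 5 min to 36 h after IV and 1–36 h after oral dosing. Plasma was protein-precipitated with methanol (2% HCl) plus carbamazepine internal standard and assayed by LC-MS/MS. Parameters were taken from concentration-time data; n = 3 per sex, mean ± SD.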

A short description of data set [4]: AUC (0 to t) in male Sprague-Dawley rat at 5 mg/kg, po measured for 36 hrs by LC-MS/MS analysis. It is filed as ADME, organism-based. More on the design: dose 5 mg/kg, time 36 hrs. As to conditions: in vivo. The method, boiled down: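 Sprague-Dawley rats (200–220 g), three per sex per route, were dosed at 0.5 mg/kg IV or 5 mg/kg PO in DMSO/Tween-80/water (1:5:94). Heparinized blood was drawn from 5 min to 36 h after IV dosing and from 1 h to 36 h after oral dosing. Plasma was deproteinized with methanol (2% HCl) plus carbamazepine internal standard, measured by LC-MS/MS, and reported as mean ± SD.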

A short description of data set [5]: Oral bioavailability in male Sprague-Dawley rat at 5 mg/kg measured for 36 hrs by LC-MS/MS analysis. It is filed as ADME, organism-based. As to conditions: in vivo. The gist of the method:
as §1

Data set [6] in a line: Cmax in male Sprague-Dawley rat at 0.5 mg/kg, iv measured for 36 hrs by LC-MS/MS analysis. More on the design: route intravenous, dose 0.5 mg/kg, time 36 hrs. As to conditions: in vivo. The data set is classed as ADME, organism-based.
Data set [7] is described as follows: Volume of distribution at steady state in female Sprague-Dawley rat at 0.5 mg/kg, iv measured for 36 hrs by LC-MS/MS analysis. The data set is classed as ADME, organism-based. The settings on record: in vivo. The gist of the method: as §1
The nature of data set [8]: Cmax in female Sprague-Dawley rat at 5 mg/kg, po measured for 36 hrs by LC-MS/MS analysis. The data set is classed as ADME, organism-based. More on the design: route oral, time 36 hrs, dose 5 mg/kg. The settings on record: in vivo.
Data set [9] is described as follows: Tmax in male Sprague-Dawley rat at 5 mg/kg, po measured for 36 hrs by LC-MS/MS analysis. The data set is classed as ADME, organism-based. As to conditions: in vivo. The method, boiled down: as §1
A short description of data set [10]: Half life in male/female Sprague-Dawley rat at 5 mg/kg, po measured for 36 hrs by LC-MS/MS analysis. As to conditions: both, in vivo. The data set is classed as ADME, organism-based.
Data set [11] deals with MEF. Briefly: Induction of apoptosis in mouse MEF cells deficient in Bcl2 assessed as PARP cleavage at 0.5 uM measured after 6 hrs by Western blot assay. The data set is classed as functional, cell-based. The gist of the method: (§2)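 Wild-type, Nur77−/− or Bcl-2−/− mouse embryonic fibroblasts grown in DMEM with 10% FBS and treated with 0.5 µM for 6 h. PARP cleavage detected by western blot, primary antibodies at 1:1000, ECL.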
Background: A western blot detects proteins with antibodies after separation by electrophoresis.

Data set [12] can be described thus: Selectivity index, ratio of IC50 for human NCM460 cells to IC50 for human SW-620 cells.
For data set [13], the system named is HCT-116. Briefly: Induction of apoptosis in human HCT-116 cells assessed as PARP cleavage at 0.5 uM measured after 6 hrs by western blot assay. It is filed as functional, cell-based. The gist of the method:
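Cells exposed to 0.5 µM for 6 h. Lysates resolved by SDS-PAGE and blotted to PVDF, blocked in 5% milk/TBST, probed with primary antibodies at 1:1000, ECL detection. Apoptosis scored as the densitometric ratio of cleaved PARP band to intact PARP band; mean ± SD, n = 3.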

Data set [14] in a line: Tmax in male/female Sprague-Dawley rat at 5 mg/kg, po measured for 36 hrs by LC-MS/MS analysis. It is filed as ADME, organism-based. The settings on record: both, in vivo. The gist of the method:
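Sprague-Dawley rats (200–220 g), four per route group (2 male, 2 female), given 0.5 mg/kg IV or 5 mg/kg orally in DMSO/T-80/H2O (1:5:94). Heparinized blood was sampled at 5 min–36 h after IV and at 0.5, 1, 3, 4, 6, 8, 10, 12, 24 and 36 h after oral dosing. Plasma was methanol (2% HCl)-precipitated with carbamazepine internal standard and quantified by LC-MS/MS. Parameters reported as mean ± SD.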

A short description of data set [15]: Toxicity in mammary tumor MMTV-PyMT mouse model assessed as changes in body weight at 3 mg/kg, po administered daily for 14 days. The settings on record: in vivo, 336 h, time 14 day. The data set is classed as organism-based. The gist of the method:
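Female MMTV-PyMT transgenic mice (FVB/N background), 12 weeks old, randomized n = 6 per group. They received daily oral gavage of 3 mg/kg for 14 days. Drug was dissolved in DMSO and diluted with saline containing 5.0% Tween-80 to 3 mg/mL final. Body weight was recorded after 14 days against untreated controls, mean ± SD.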

The test system of data set [16] is MEF. The experiment in a line: Induction of apoptosis in wild type mouse MEF cells assessed as PARP cleavage at 0.5 uM measured after 6 hrs by western blot assay. The data set is classed as functional, cell-based. The method, boiled down:
as §2

Data set [17] has as its target Nuclear receptor subfamily 4immunitygroup A member 1 (Homo sapiens, UniProt P22736). The experiment in a line: Modulation of GFP-Nur77 (unknown origin) transfected in human HEK293T cells co-transfected with Flag-tagged Bcl2 assessed as interaction of Nur77 with Bcl2 in mitochondria at 0.5 uM measured after 2 hrs by confocal microscopy. As to conditions: filed as modulator. The gist of the method:
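HEK293T cells were lipofectamine-cotransfected with Flag-Bcl-2 and GFP-Nur77 or GFP-Nur77-LBD, then given 0.5 μM compound for 2 h. Cells were fixed in 4% paraformaldehyde, permeabilised with 0.1% Triton X-100, blocked in 1% BSA and stained with anti-Flag plus DAPI. Mitochondrial colocalisation with Bcl-2 was read by confocal microscopy.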

Data set [18] concerns HCT-116. The experiment in a line: Induction of apoptosis in human HCT-116 cells assessed as PARP cleavage at 0.5 uM measured after 6 hrs by western blot assay relative to Di(1H-indol-3-yl)(4-(trifluoromethyl)phenyl)methylium methanesulfonate. It is filed as functional. The method, boiled down: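 HCT116 cells grown in RPMI-1640 with 10% FBS, exposed to 0.5 μM compound for 6 h. Lysates run on SDS-PAGE and blotted for PARP and cleaved PARP (primary antibodies 1:1000, ECL detection). The cleaved-PARP/PARP band intensity ratio was expressed relative to the reference compound set to 1. Mean ± SD, n = 3.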

The nature of data set [19]: AUC (0 to t) in male/female Sprague-Dawley rat at 0.5 mg/kg, iv measured for 36 hrs by LC-MS/MS analysis. It is filed as ADME, organism-based. More on the design: dose 0.5 mg/kg, time 36 hrs. As to conditions: both, in vivo. The method, boiled down:
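Four Sprague-Dawley rats per route (2 male, 2 female; 200–220 g) received 0.5 mg/kg IV or 5 mg/kg PO in DMSO/Tween-80/water (1:5:94). Heparinized blood was taken at 5 min–36 h after IV dosing and at 0.5, 1, 3, 4, 6, 8, 10, 12, 24 and 36 h after oral dosing. Methanol (2% HCl) precipitation with carbamazepine internal standard preceded LC-MS/MS; values are mean ± SD.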

The subject of the next data set is SW-620. Briefly: Induction of apoptosis in human SW-620 cells assessed as viable cells at 0.5 uM measured after 6 hrs by Annexin V-FITC/PI staining based flow cytometry method (reference value: 98.37%). It is filed as functional. As to conditions: read-out: Activity. The method, boiled down:
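Cells seeded at 1×10^6 per well and treated with 0.5 µM for 6 h. Floating and adherent cells pooled, stained with Annexin V-FITC for 10 min and propidium iodide for 5 min, then analysed immediately by flow cytometry in FITC and PC5.5 channels. Mean ± SD, n = 3.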
Background: In flow cytometry, cells or beads pass a laser one at a time.

Each structure is given as a SMILES string. Calls of active or inactive are those of the source. The calls are words filed in the database; no cut-off is given here.

Nuclear receptor subfamily 4immunitygroup A member 1, sequence (P22736 whole entry, the tested form may be a part): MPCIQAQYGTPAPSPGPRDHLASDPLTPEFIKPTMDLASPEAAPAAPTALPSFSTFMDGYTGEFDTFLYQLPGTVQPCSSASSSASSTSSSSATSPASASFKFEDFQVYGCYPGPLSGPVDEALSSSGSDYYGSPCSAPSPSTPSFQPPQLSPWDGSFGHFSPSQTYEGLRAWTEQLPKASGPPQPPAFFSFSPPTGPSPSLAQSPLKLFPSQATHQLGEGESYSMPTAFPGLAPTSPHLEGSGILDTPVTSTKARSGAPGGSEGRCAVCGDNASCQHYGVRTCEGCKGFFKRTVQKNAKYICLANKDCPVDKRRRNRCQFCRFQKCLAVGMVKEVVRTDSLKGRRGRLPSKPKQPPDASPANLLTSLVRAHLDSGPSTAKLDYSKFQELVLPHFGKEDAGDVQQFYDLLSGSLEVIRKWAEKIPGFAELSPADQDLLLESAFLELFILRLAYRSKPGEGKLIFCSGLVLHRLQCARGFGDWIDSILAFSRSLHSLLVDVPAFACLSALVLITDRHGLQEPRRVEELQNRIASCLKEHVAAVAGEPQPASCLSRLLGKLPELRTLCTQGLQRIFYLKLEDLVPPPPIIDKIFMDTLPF

Usually half-life stands for how long it takes for the measured level to halve. The low end stands for fast loss, the high end for slow loss. In general, MRT last refers to a mean duration of stay, worked out from the concentration-time curve. By AUC(0-t) is commonly meant exposure summed from dosing to a finite time, without extrapolation to infinity. A high value points to high exposure. By bioavailability is commonly meant the share of a dose that reaches the circulation, judged against a reference dose that is usually intravenous. Read a high bioavailability as good availability. As usually defined, the Cmax is the maximum level reached in the sampled fluid or tissue. Usually Vdss stands for the apparent volume that relates the amount in the body to the concentration in plasma or blood. Read a high Vdss as extensive tissue distribution. The Tmax is the time from dosing to the highest level. `CS(=O)(=O)[O-].FC(F)(F)c1ccc([C+](c2c[nH]c3ccccc23)c2c[nH]c3ccccc23)cc1`: the half-life in data set [1] was 6.81 h. The same compound displayed an MRT last at 36 h in [2] of 4.31 h. The Vd in [3] is 2.56 L/kg. In data set [4], this compound registered an AUC(0-t) at 36 h of 2250 ng·h/mL. This compound returned a bioavailability in data set [5] of 20.1%. Besides, the figures for the Cmax in [6] and in data set [8] were 880 ng/mL and 203 ng/mL, respectively. This compound also showed a Vdss in [7] of 2.38 L/kg. Besides, the Tmax in data set [9] stood at 5.33 h.
Consider `CS(=O)(=O)[O-].Cn1cc([C+](c2ccc(C(F)(F)F)cc2)c2c[nH]c3ccccc23)c2ccccc21`, for which, in [10], the half-life is 4.49 h. In addition, the result in the data set with MEF [11] was inactive. For the same compound, in [12], the “Ratio IC50” value came out at 50. Further, the result (in the data set with HCT-116 [13]; with MEF [16]; in data set [17]) was Active. Moreover, the Tmax in data set [14] was found to be 3 h. Also, the Activity result in [15] is “Non-Toxic”. Moreover, the “fold change (FC)” value in the data set on HCT-116 [18] came out at 13.54. This compound also displayed an AUC(0-t) at 36 h in [19] of 501 ng·h/mL. The viability at 0.5 µM in the data set on SW-620 stood at 7.08%.
